Assay results reported in ChEMBL document CHEMBL1125677, “New derivatives of kanamycin B obtained by combined modifications in positions 1 and 6". Synthesis, microbiological properties, and in vitro and computer-aided toxicological evaluation” (J Med Chem, 1991).
In brackets after ≈: the same amount, converted by molar mass.

Experiments:
Klebsiella pneumoniae [1] = experiment: Minimum inhibitory concentration was measured against Klebsiella pneumoniae ATCC 13883; type: functional
Summary of the method: (§1)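 Agar dilution and microtiter broth dilution, with incubation in Mueller-Hinton medium; MIC expressed in mg/L.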

Escherichia coli [2] = experiment: Minimum inhibitory concentration was measured against Escherichia coli 71120101 producing AAD-(4')) modifying enzyme; type: functional
Summary of the method: (§2)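 MICs were determined by agar dilution and by microtiter (broth) dilution in Mueller-Hinton medium against strains producing defined aminoglycoside-modifying enzymes. Values are reported in mg/L.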

Escherichia coli [3] = experiment: Minimum inhibitory concentration was measured against Escherichia coli OLA 290R5 producing AAD-(2'')-modifying enzyme; type: functional; summary of the method: as §2
Escherichia coli [4] = experiment: Minimum inhibitory concentration was measured against Escherichia coli 001574-1 producing APH-(3'') modifying enzyme; type: functional; summary of the method: as §2
Salmonella typhimurium [5] = experiment: (§3) Minimum inhibitory concentration was measured against Salmonella Typhimurium ATCC 14028; type: functional; summary of the method: as §1
Escherichia coli [6] = experiment: Minimum inhibitory concentration was measured against Escherichia coli ATCC 25992.; type: functional; summary of the method: as §1
Escherichia coli [7] = experiment: Minimum inhibitory concentration was measured against Escherichia coli 72091801 producing AAC-(3)-I modifying enzyme; type: functional; summary of the method: as §2
[8] = system: Staphylococcus epidermidis; experiment: Minimum inhibitory concentration was measured against Staphylococcus epidermidis ATCC 12228.; type: functional; summary of the method: as §1
Klebsiella pneumoniae [9] = experiment: (§4) Minimum inhibitory concentration was measured against Klebsiella pneumoniae 7608271 producing AAC-(3)-II modifying enzyme; type: functional; summary of the method: as §1
Escherichia coli [10] = experiment: Minimum inhibitory concentration was measured against Escherichia coli 76070703 producing AAC-(3)-I modifying enzyme; type: functional; summary of the method: as §2
Serratia marcescens [11] = experiment: Minimum inhibitory concentration was measured against Serratia marcescens ATCC 8100; type: functional; summary of the method: as §1
Klebsiella pneumoniae [12] = experiment: Minimum inhibitory concentration was measured against Klebsiella pneumoniae 00GT3020 producing AAD-(2'')-modifying enzyme; type: functional; summary of the method: as §2
Escherichia coli [13] = experiment: Minimum inhibitory concentration was measured against Escherichia coli 73110901 producing AAC-(6')-I) modifying enzyme; type: functional; summary of the method: as §1
Serratia marcescens [14] = experiment: Minimum inhibitory concentration was measured against Serratia marcescens S20.; type: functional; summary of the method: as §1
Serratia marcescens [15] = experiment: Minimum inhibitory concentration was measured against Serratia marcescens 75012711 producing AAD-(2'')+AAC(6'') modifying enzyme; type: functional; summary of the method: as §1
Bacillus subtilis = experiment: Minimum inhibitory concentration was measured against Bacillus subtilis ATCC 6633.; type: functional; summary of the method: as §1
Pseudomonas aeruginosa = experiment: Minimum inhibitory concentration was measured against Pseudomonas aeruginosa ATCC 27853; type: functional; summary of the method: as §1
Staphylococcus aureus [16] = experiment: Minimum inhibitory concentration was measured against Staphylococcus aureus ATCC 25923; type: functional; summary of the method: as §1
Escherichia coli [17] = experiment: Minimum inhibitory concentration was measured against Escherichia coli 00000589 producing APH-(3'') modifying enzyme; type: functional; summary of the method: as §2
Enterobacter cloacae = experiment: Minimum inhibitory concentration was measured against Enterobacter cloacae ATCC 23355; type: functional; summary of the method: as §1
Providencia stuartii [18] = experiment: Minimum inhibitory concentration was measured against Providencia stuartii 75082808 producing AAC-(2'') modifying enzyme; type: functional; summary of the method: as §1
Serratia marcescens [19] = experiment: Minimum inhibitory concentration was measured against Serratia marcescens S69.; type: functional; summary of the method: as §1
Salmonella typhimurium [20] = experiment: as §3; type: functional, salmonella typhimurium a; settings: Salmonella enterica; summary of the method: as §1
Klebsiella pneumoniae [21] = experiment: Minimum inhibitory concentration was measured against Klebsiella pneumoniae 760070702 producing AAC-(3)-I modifying enzyme; type: functional; summary of the method: as §1
Klebsiella pneumoniae [22] = experiment: Minimum inhibitory concentration was measured against Klebsiella pneumoniae 75012101 producing AAD-(2'')-modifying enzyme; type: functional; summary of the method: as §1
Staphylococcus aureus [23] = experiment: Minimum inhibitory concentration was measured against Staphylococcus aureus 76080401 producing AAD-(4')) modifying enzyme; type: functional; summary of the method: as §1
Klebsiella pneumoniae [24] = experiment: as §4; type: functional; summary of the method: as §1; remark: listed apart in the source
Escherichia coli [25] = experiment: Minimum inhibitory concentration was measured against Escherichia coli 0000JR66 producing AAD-(2'')-modifying enzyme; type: functional; summary of the method: as §1
Providencia stuartii [26] = experiment: Minimum inhibitory concentration was measured against Providencia stuartii 72052305 producing AAC-(2'') modifying enzyme; type: functional; summary of the method: as §1
Serratia marcescens [27] = experiment: microbe, parasite or virus in culture
Providencia stuartii [28] = experiment: Minimum inhibitory concentration was measured against Providencia stuartii 00000164 producing AAC-(2'') modifying enzyme; type: functional; summary of the method: as §1
[29] = in the assay text read “AAC-(2')” for “AAC-(2'')”

| Compound | MIC (Klebsiella pneumoniae [1]) [µg/mL] | MIC (Escherichia coli [2]) [µg/mL] | MIC (Escherichia coli [3]) [µg/mL] | MIC (Escherichia coli [4]) [µg/mL] | MIC (Escherichia coli [6]) [µg/mL] | MIC (Escherichia coli [7]) [µg/mL] | MIC [8] [µg/mL] | MIC (Escherichia coli [10]) [µg/mL] | MIC (Serratia marcescens [11]) [µg/mL] | MIC (Klebsiella pneumoniae [12]) [µg/mL] | MIC (Escherichia coli [13]) [µg/mL] | MIC (Serratia marcescens [14]) [µg/mL] | MIC (Serratia marcescens [15]) [µg/mL] | MIC (Bacillus subtilis) [µg/mL] | MIC (Pseudomonas aeruginosa) [µg/mL] | MIC (Staphylococcus aureus [16]) [µg/mL] | MIC (Escherichia coli [17]) [µg/mL] | MIC (Enterobacter cloacae) [µg/mL] | MIC (Serratia marcescens [19]) [µg/mL] | MIC (Klebsiella pneumoniae [21]) [µg/mL] | also measured |
| --- | --- | --- | --- | --- | --- | --- | --- | --- | --- | --- | --- | --- | --- | --- | --- | --- | --- | --- | --- | --- | --- |
| GENTAMICIN | 1 | 2 | 64 | 1 | 1 | 2 | 1 | 128 | 1 | 32 | 4 | 128 | 32 | 1 | 1 | 1 | 2 | 1 | 128 |  | MIC (Salmonella typhimurium [5]; Salmonella enterica subsp. enterica serovar Typhimurium): 1 µg/mL; MIC (Klebsiella pneumoniae [9]): 256 µg/mL; MIC (Providencia stuartii [18]; pseudomonas stuartii): 64 µg/mL |
| [N-]=[N+]=NCC1OC(OC2C(O)C(OC3OC(CN)C(O)C(O)C3N)C(N)CC2(N)CO)C(O)C(N)C1O (stereo unspecified) | 0.5 (≈ 0.928 µM) |  |  |  | 1 (≈ 1.86 µM) |  | 1 (≈ 1.86 µM) |  | 2 (≈ 3.71 µM) |  |  | > 64 |  | 2 (≈ 3.71 µM) | > 128 | 0.5 (≈ 0.928 µM) |  | 0.25 (≈ 0.464 µM) | > 64 |  | MIC (Salmonella typhimurium [20]): 1 µg/mL (≈ 1.86 µM) |
| CNC1C(O)C(OC2C(O)C(OC3OC([C@@H](C)N)CCC3N)C(N)CC2(N)CO)OCC1(C)O (stereo partly specified) |  |  |  |  |  |  |  | 2 (≈ 4.05 µM) |  |  | 8 (≈ 16.2 µM) |  | 2 (≈ 4.05 µM) |  |  |  |  |  |  | 1 (≈ 2.03 µM) | MIC (Klebsiella pneumoniae [22]): 2 µg/mL (≈ 4.05 µM); MIC (Staphylococcus aureus [23]): 0.5 µg/mL (≈ 1.01 µM); MIC (Klebsiella pneumoniae [24]): 1 µg/mL (≈ 2.03 µM); MIC (Escherichia coli [25]): 8 µg/mL (≈ 16.2 µM); MIC (Providencia stuartii [18]; [29]): 8 µg/mL (≈ 16.2 µM) |
| NC[C@H]1O[C@H](O[C@H]2[C@H](O)[C@@H](O[C@H]3O[C@H](CO)[C@@H](O)[C@H](N)[C@H]3O)[C@H](N)C[C@@H]2N)[C@H](N)[C@@H](O)[C@@H]1O [BEKANAMYCIN] | 0.25 (≈ 0.517 µM) |  |  |  | 1 (≈ 2.07 µM) |  | 0.25 (≈ 0.517 µM) |  | 1 (≈ 2.07 µM) |  |  | > 64 |  | 0.5 (≈ 1.03 µM) | > 128 | 0.5 (≈ 1.03 µM) |  | 0.25 (≈ 0.517 µM) | > 64 |  | MIC (Salmonella typhimurium [5]; Salmonella enterica): 1 µg/mL (≈ 2.07 µM) |
| NCC1OC(OC2C(N)CC(N)(CO)C(OC3OC(CCl)C(O)C(N)C3O)C2O)C(N)C(O)C1O (stereo unspecified) | 0.5 (≈ 0.94 µM) | 128 (≈ 241 µM) | 8 (≈ 15 µM) | 2 (≈ 3.76 µM) | 1 (≈ 1.88 µM) | > 256 | 0.5 (≈ 0.94 µM) |  | 2 (≈ 3.76 µM) | > 256 | 128 (≈ 241 µM) | > 64 | > 256 | 1 (≈ 1.88 µM) | > 128 | 0.5 (≈ 0.94 µM) | > 128 | 0.25 (≈ 0.47 µM) | > 64 | 1 (≈ 1.88 µM) | MIC (Providencia stuartii [26]): 32 µg/mL (≈ 60.2 µM); MIC (Klebsiella pneumoniae [22]): 16 µg/mL (≈ 30.1 µM); MIC (Serratia marcescens [27]): 8 µg/mL (≈ 15 µM); MIC (Staphylococcus aureus [23]): 256 µg/mL (≈ 481 µM); MIC (Salmonella typhimurium [5]; Salmonella enterica): 2 µg/mL (≈ 3.76 µM); MIC (Providencia stuartii [28]): 256 µg/mL (≈ 481 µM); MIC (Klebsiella pneumoniae [24]): > 256 µg/mL; MIC (Escherichia coli [25]): > 256 µg/mL |
| NCC[C@H](O)C(=O)N[C@@H]1C[C@H](N)[C@@H](O[C@H]2O[C@H](CN)[C@@H](O)[C@H](O)[C@H]2O)[C@H](O)[C@H]1O[C@H]1O[C@H](CO)[C@@H](O)[C@H](N)[C@H]1O [AMIKACIN] |  | 4 (≈ 6.83 µM) | 2 (≈ 3.42 µM) | 2 (≈ 3.42 µM) | 4 (≈ 6.83 µM) | 8 (≈ 13.7 µM) |  | 4 (≈ 6.83 µM) |  | 2 (≈ 3.42 µM) | 256 (≈ 437 µM) | 8 (≈ 13.7 µM) | 2 (≈ 3.42 µM) |  |  | 1 (≈ 1.71 µM) | 8 (≈ 13.7 µM) | 1 (≈ 1.71 µM) | 2 (≈ 3.42 µM) |  | MIC (Providencia stuartii [26]): 1 µg/mL (≈ 1.71 µM); MIC (Serratia marcescens [27]): 1 µg/mL (≈ 1.71 µM); MIC (Providencia stuartii [28]): 16 µg/mL (≈ 27.3 µM); MIC (Providencia stuartii [18]; [29]): 16 µg/mL (≈ 27.3 µM) |
| NCC1OC(OC2C(N)CC(N)(CO)C(OC3OC(CO)C(O)C(N)C3O)C2O)C(N)C(O)C1O (stereo unspecified) | 0.25 (≈ 0.487 µM) | > 128 | 8 (≈ 15.6 µM) | 4 (≈ 7.79 µM) | 0.5 (≈ 0.974 µM) | > 128 | 0.25 (≈ 0.487 µM) |  | 1 (≈ 1.95 µM) | > 128 | > 128 | > 64 | > 128 | 0.5 (≈ 0.974 µM) | > 128 | 0.25 (≈ 0.487 µM) | > 128 | 0.25 (≈ 0.487 µM) | > 64 | 1 (≈ 1.95 µM) | MIC (Providencia stuartii [26]): 16 µg/mL (≈ 31.2 µM); MIC (Klebsiella pneumoniae [22]): 4 µg/mL (≈ 7.79 µM); MIC (Serratia marcescens [27]): 4 µg/mL (≈ 7.79 µM); MIC (Staphylococcus aureus [23]): > 128 µg/mL; MIC (Salmonella typhimurium [5]; Salmonella enterica): 1 µg/mL (≈ 1.95 µM); MIC (Providencia stuartii [28]): > 128 µg/mL; MIC (Klebsiella pneumoniae [24]): > 128 µg/mL; MIC (Escherichia coli [25]): > 128 µg/mL |
| CC(=O)NCC1OC(OC2C(O)C(OC3OC(CN)C(O)C(O)C3N)C(N)CC2(N)CO)C(O)C(N)C1O (stereo unspecified) | 2 (≈ 3.61 µM) |  |  |  | 4 (≈ 7.21 µM) |  | 1 (≈ 1.8 µM) |  | 16 (≈ 28.8 µM) |  |  | > 64 |  | 8 (≈ 14.4 µM) | > 128 | 1 (≈ 1.8 µM) |  | 0.25 (≈ 0.451 µM) | > 64 |  | MIC (Salmonella typhimurium [20]): 8 µg/mL (≈ 14.4 µM) |
